pIC50: −log10 of the molar value. Calls of active or inactive are those of the source. No cut-off for these calls is given here.
Columns and labels:
[1] = target: Epidermal growth factor receptor (Homo sapiens, UniProt P00533); assay: Inhibition of EGFR (unknown origin) up to 10 uM using biotin-labelled peptide as substrate preincubated for 2 hrs followed by substrate addition and measured after 30 mins by HTRF FRET assay
How it was run: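 EGFR WT was used at 0.1 nM final in 50 mM HEPES pH 7.0, 0.02% NaN3, 0.01% BSA, 0.1 mM orthovanadate, 10 mM MgCl2, 2.5 mM DTT, 6.25 nM SEB. It was preincubated with compound for 2 h. Biotin-peptide (1.4 μM) and ATP (20 μM) were then added for 30 min at RT. Read-out was HTRF/TR-FRET (Ex 320, Em 615/665 nm) with a sigmoidal curve fit.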

[2] = target: Dipeptidyl peptidase 1 (Homo sapiens, UniProt P53634); assay: Inhibition of cathepsin C in human THP1 cells using H-Gly-Phe-AFC as substrate preincubated for 4 hrs followed by substrate addition and measured after 60 mins; assay type: cell-based
Dipeptidyl peptidase 1, sequence (P53634 25-134 limits assumed): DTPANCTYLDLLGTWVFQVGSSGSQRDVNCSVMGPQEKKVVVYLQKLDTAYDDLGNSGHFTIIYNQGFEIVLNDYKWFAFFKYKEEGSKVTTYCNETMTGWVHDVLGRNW
Dipeptidyl peptidase 1, sequence (P53634 231-394 limits assumed): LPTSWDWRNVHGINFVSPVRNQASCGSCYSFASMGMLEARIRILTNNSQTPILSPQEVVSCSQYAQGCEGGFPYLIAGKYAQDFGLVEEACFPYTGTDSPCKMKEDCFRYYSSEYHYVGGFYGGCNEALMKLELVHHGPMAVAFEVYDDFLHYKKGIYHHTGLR
Dipeptidyl peptidase 1, sequence (P53634 395-463 limits assumed): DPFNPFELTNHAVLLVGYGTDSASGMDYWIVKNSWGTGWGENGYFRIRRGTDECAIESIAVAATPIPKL
How it was run: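 THP1 or U937 cells, grown in RPMI 1640 with 10% FBS, were seeded at 1.0 × 10^6/mL. They were preincubated with threefold serial dilutions of compound for 4 h at 37 °C. H-Gly-Phe-AFC was then added from a 100 μM solution and fluorescence was read after 60 min at 37 °C. Values are means of at least two experiments.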

[3] = target: Cathepsin B (Homo sapiens, UniProt P07858); assay: Inhibition of recombinant human C-terminal polyhistidine-tagged cathepsin B (Arg18 to Ile339 residues) expressed in HEK293 cells using Z-Leu-Arg-AMC as substrate preincubated for 30 mins followed by substrate addition and measured after 30 mins
How it was run: (§1)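 Recombinant human cathepsin was preincubated with compound for 30 min at RT, then reacted with substrate for 30 min. CatB and CatL were read with Z-Leu-Arg-AMC (Ex 380/Em 460 nm). CatS was read with MCA-Arg-Pro-Lys-Pro-Val-Glu-Nva-Trp-Arg-Lys(DNP)-NH2 (Ex 320/Em 405 nm). E-64 served as inhibitor control.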

[4] = target: Cathepsin S (Homo sapiens, UniProt P25774); assay: Inhibition of recombinant human C-terminal polyhistidine-tagged cathepsin S (Met1 to Ile331 residues) expressed in HEK293 cells using MCA-Arg-Pro-Lys-Pro-Val-Glu-NVAL-Trp-Arg-Lys(DNP)-NH2 as substrate preincubated for 30 mins followed by substrate addition and measured after 30 mins; how it was run: as §1
Cathepsin S, sequence (P25774 whole entry): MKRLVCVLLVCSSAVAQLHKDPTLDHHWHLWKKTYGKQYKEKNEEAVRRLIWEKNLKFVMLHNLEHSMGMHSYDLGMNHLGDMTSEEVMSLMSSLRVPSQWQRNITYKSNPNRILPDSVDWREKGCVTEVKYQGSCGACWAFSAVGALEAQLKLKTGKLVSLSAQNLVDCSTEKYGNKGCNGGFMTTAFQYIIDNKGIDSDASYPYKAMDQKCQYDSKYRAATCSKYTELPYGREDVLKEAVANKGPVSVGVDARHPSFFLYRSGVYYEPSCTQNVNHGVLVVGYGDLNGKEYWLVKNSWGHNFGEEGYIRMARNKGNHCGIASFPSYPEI

[5] = target: Cytochrome P450 3A4 (Homo sapiens, UniProt P08684); assay: Inhibition of CYP3A4 (unknown origin); assay type: ADME
Cytochrome P450 3A4, sequence (P08684 whole entry, canonical isoform): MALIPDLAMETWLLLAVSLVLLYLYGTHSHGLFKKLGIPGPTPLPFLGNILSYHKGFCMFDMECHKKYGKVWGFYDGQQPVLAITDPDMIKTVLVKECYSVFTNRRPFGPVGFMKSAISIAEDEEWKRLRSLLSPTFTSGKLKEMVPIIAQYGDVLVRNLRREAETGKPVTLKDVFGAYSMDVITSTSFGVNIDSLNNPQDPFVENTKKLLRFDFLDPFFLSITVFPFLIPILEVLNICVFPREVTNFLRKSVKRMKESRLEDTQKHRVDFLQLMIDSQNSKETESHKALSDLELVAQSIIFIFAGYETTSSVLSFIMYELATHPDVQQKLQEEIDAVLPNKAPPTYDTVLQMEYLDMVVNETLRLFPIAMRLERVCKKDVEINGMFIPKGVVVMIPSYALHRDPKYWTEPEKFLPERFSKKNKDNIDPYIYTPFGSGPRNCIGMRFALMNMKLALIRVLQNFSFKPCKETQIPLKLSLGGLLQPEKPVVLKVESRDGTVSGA
How it was run: (§2)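 Tested against recombinant human cytochrome P450 isoforms 1A2, 2D6, 3A4, 2C9 and 2C19.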

[6] = target: Cytochrome P450 2C9 (Homo sapiens, UniProt P11712); assay: Inhibition of CYP2C9 (unknown origin); assay type: ADME; how it was run: as §2
Cytochrome P450 2C9, sequence (P11712 whole entry): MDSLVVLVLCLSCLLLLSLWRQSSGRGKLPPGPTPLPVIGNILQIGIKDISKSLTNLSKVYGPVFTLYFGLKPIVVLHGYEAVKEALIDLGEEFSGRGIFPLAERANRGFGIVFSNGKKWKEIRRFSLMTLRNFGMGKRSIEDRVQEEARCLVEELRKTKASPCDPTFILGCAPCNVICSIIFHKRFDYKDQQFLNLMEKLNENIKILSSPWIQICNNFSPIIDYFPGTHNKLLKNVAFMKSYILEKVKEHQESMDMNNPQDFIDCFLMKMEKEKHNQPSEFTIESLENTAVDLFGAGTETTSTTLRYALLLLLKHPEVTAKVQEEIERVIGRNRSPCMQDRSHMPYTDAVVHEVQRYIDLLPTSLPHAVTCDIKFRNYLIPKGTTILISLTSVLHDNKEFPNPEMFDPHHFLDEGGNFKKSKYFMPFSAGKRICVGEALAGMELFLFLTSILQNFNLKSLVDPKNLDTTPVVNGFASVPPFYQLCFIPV

[7] = target: Cytochrome P450 2C19 (Homo sapiens, UniProt P33261); assay: Inhibition of CYP2C19 (unknown origin); assay type: ADME; how it was run: as §2
Cytochrome P450 2C19, sequence (P33261 whole entry): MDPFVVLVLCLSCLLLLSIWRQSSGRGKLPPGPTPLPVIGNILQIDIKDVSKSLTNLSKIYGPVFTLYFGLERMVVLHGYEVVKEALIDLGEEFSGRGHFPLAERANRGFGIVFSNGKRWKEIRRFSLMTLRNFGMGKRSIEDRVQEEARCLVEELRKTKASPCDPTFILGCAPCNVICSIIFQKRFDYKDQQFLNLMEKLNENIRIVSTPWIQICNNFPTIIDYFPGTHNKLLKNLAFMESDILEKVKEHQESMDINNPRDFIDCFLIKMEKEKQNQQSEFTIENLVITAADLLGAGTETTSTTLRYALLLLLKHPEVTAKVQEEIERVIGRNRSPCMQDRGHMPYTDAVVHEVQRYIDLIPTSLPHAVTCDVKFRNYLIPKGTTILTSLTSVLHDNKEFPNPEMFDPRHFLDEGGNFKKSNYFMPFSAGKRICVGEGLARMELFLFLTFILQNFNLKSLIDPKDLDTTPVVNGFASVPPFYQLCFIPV

[8] = AUC infinity in C57BL/6 mouse at 2 mg/kg, iv by LC-MS/MS analysis; assay type: ADME, organism-based; parameters: dose 2 mg/kg, time infinity, route intravenous; conditions: in vivo
How it was run: (§3)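 Male C57BL/6 mice (n = 3) were dosed with a single IV dose of 2 mg/kg or an IP or PO dose of 10 mg/kg. Vehicle: 0.5% Methocel and 0.1% Tween-80 in citrate buffer, pH 3. Blood was drawn by eye puncture at several time points and analysed by LC-MS/MS. Parameters came from noncompartmental analysis of individual animals and are reported as means.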

[9] = Half life in C57BL/6 mouse at 2 mg/kg, iv by LC-MS/MS analysis; assay type: ADME, organism-based; conditions: in vivo; how it was run: as §3
[10] = AUC infinity in C57BL/6 mouse at 10 mg/kg, ip by LC-MS/MS analysis; assay type: ADME, organism-based; parameters: dose 10 mg/kg, route intraperitoneal, time infinity; conditions: in vivo; how it was run: as §3
[11] = Half life in C57BL/6 mouse at 10 mg/kg, ip by LC-MS/MS analysis; assay type: ADME, organism-based; conditions: in vivo; how it was run: as §3
[12] = Bioavailability in C57BL/6 mouse at 10 mg/kg, ip by LC-MS/MS analysis; assay type: ADME, organism-based; conditions: in vivo; how it was run: as §3
[13] = Tmax in C57BL/6 mouse at 10 mg/kg, po by LC-MS/MS analysis; assay type: ADME, organism-based; conditions: in vivo; how it was run: as §3
[14] = Oral bioavailability in C57BL/6 mouse at 10 mg/kg by LC-MS/MS analysis; assay type: ADME, organism-based; conditions: in vivo; how it was run: as §3
[15] = Drug uptake in C57BL/6 mouse lung at 10 mg/kg, po by LC-MS/MS analysis; assay type: ADME, organism-based; conditions: in vivo
[16] = Drug uptake in C57BL/6 mouse kidney at 10 mg/kg, po by LC-MS/MS analysis; assay type: ADME, organism-based; conditions: in vivo
[17] = system: Mus musculus; assay: In vivo inhibition of CatC in po dosed C57BL/6 mouse bone marrow administered twice daily for 6 days using Gly-Phe-AFC as substrate measured up to 90 mins by fluorescence assay; assay type: functional, organism-based
How it was run: (§4)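 C57BL/6 mice (20−25 g; n = 10 per group) received oral doses twice daily at 6.7, 20 or 60 mg/kg for 6 days. The vehicle group got 0.5% Methocel and 0.1% Tween-80 in 100 mM citrate buffer, pH 3. Blood was drawn by eye puncture 14 h after the last dose. Bone marrow was flushed from femurs and tibias with ice-cold RPMI 1640. Cells were lysed in 50 mM Tris pH 7.4, 750 mM NaCl, 1% Triton X-100, sonicated on ice and stored at −80 °C. Lysates were diluted by protein content, with blood diluted 5-fold more than marrow. Kinetics were followed for up to 90 min. Results are % of the vehicle mean.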

[18] = system: Mus musculus; assay: In vivo inhibition of CatC in po dosed C57BL/6 mouse bone marrow assessed as reduction in neutrophil elastase activation administered twice daily for 6 days using methoxysuccinyl-Ala-Ala-Pro-Val-AMC as substrate measured up to 90 mins by fluorescence assay; assay type: functional, organism-based; how it was run: as §4
[19] = system: Mus musculus; assay: In vivo inhibition of CatC in po dosed C57BL/6 mouse blood assessed as reduction in proteinase 3 activation administered twice daily for 6 days using aminobenzoyl-Val-Ala-Asp-Cys-Ala-Asp-Gln-ethylenediamine 2,4-dinitrophenyl as substrate measured up to 90 mins by fluorescence assay; assay type: functional, organism-based; how it was run: as §4
[20] = Toxicity in C57BL/6 mouse assessed as effect on WBC level at 60 mg/kg, po administered twice daily for 6 days; assay type: organism-based; conditions: in vivo, 144 h
[21] = system: Mus musculus; assay: In vivo inhibition of CatC in C57BL/6 mouse blood at 20 mg/kg, po single dose using Gly-Phe-AFC as substrate measured 8 hrs post dose for up to 90 mins by fluorescence assay relative to control; conditions: C57BL/6, Blood
[22] = system: Mus musculus; assay: In vivo inhibition of CatC in C57BL/6 mouse blood at 20 mg/kg, po single dose using Gly-Phe-AFC as substrate measured 15 mins post dose for up to 90 mins by fluorescence assay relative to control; conditions: C57BL/6, Blood

Epidermal growth factor receptor, sequence (P00533 whole entry): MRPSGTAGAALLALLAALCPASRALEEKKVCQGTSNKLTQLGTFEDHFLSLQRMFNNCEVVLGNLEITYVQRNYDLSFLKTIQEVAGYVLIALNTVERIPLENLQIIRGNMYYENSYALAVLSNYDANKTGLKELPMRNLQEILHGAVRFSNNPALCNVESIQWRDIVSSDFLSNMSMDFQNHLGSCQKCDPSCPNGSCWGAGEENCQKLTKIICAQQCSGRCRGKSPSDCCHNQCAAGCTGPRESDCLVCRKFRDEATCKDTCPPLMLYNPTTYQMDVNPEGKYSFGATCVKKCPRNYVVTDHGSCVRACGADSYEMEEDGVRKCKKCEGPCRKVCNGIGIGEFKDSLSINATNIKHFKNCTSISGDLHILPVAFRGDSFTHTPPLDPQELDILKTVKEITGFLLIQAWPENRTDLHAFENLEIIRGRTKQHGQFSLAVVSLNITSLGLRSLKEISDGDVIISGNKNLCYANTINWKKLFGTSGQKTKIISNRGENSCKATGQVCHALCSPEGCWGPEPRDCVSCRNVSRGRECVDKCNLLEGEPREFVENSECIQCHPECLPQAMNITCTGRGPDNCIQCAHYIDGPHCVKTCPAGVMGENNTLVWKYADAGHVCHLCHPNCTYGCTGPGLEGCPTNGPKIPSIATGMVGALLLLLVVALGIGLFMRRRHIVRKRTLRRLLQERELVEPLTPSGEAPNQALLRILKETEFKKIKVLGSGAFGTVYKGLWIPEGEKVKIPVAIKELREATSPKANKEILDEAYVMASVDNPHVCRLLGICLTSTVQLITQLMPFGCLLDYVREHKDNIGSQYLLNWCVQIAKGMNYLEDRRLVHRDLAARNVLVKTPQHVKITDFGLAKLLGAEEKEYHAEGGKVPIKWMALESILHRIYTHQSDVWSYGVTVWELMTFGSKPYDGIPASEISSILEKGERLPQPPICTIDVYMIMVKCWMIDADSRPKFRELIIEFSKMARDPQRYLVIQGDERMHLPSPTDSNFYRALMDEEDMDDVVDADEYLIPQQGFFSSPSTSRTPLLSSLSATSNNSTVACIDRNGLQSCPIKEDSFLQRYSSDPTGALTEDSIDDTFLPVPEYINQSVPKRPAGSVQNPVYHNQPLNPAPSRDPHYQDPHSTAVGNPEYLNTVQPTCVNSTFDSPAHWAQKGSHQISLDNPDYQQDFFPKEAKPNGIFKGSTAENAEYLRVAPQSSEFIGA

inhibition [1]: inactive
pIC50 [2]: 8.72
inhibition [2]: Dose-dependent effect
pIC50 [3]: 5.00 to 5.52
pIC50 [4]: < 5.00
pIC50 [5]: < 5.00
pIC50 [6]: < 5.00
pIC50 [7]: < 5.00
AUC(0-inf) [8]: 1220 ng·h/mL
half-life [9]: 1.62 h
AUC(0-inf) [10]: 1240 ng·h/mL
half-life [11]: 1.19 h
bioavailability [12]: 20.3%
Tmax [13]: 0.5 h
bioavailability [14]: 22.3%
Drug uptake [15]: Active
Drug uptake [16]: Active
Structure (SMILES): C=CC(=O)Nc1cc(Oc2nc(Nc3ccc(N4CCN(C)CC4)cc3OC)ccc2N2CCCCC2)ccc1C
inhibition [17]: Dose-dependent effect
inhibition [18]: Dose-dependent effect
inhibition [19]: Dose-dependent effect
Activity [20]: Non-Toxic
inhibition in vivo at 20 mg/kg [21]: 80%
inhibition in vivo at 20 mg/kg [22]: 75%

— ChEMBL document CHEMBL4396895, “Identification and Optimization of Novel Cathepsin C Inhibitors Derived from EGFR Inhibitors” (J Med Chem, 2019)
